Laboratory results published in ChEMBL document CHEMBL3751740, “New MKLP-2 inhibitors in the paprotrain series: Design, synthesis and biological evaluations” (Bioorg Med Chem, 2016).
Active and inactive are the calls of the source. The calls are words filed in the database; no cut-off is given here.

Assays:
[1] = molecular target: T1, Kinesin-like protein KIF20A (Homo sapiens, UniProt O95235); assay: Inhibition of N-terminal MKLP2 (56 to 505 residues) ATPase basal activity isolated from human hepatocellular carcinoma cells by pyruvate kinase/lactate dehydrogenase enzyme linked assay
T1 sequence (O95235 whole entry): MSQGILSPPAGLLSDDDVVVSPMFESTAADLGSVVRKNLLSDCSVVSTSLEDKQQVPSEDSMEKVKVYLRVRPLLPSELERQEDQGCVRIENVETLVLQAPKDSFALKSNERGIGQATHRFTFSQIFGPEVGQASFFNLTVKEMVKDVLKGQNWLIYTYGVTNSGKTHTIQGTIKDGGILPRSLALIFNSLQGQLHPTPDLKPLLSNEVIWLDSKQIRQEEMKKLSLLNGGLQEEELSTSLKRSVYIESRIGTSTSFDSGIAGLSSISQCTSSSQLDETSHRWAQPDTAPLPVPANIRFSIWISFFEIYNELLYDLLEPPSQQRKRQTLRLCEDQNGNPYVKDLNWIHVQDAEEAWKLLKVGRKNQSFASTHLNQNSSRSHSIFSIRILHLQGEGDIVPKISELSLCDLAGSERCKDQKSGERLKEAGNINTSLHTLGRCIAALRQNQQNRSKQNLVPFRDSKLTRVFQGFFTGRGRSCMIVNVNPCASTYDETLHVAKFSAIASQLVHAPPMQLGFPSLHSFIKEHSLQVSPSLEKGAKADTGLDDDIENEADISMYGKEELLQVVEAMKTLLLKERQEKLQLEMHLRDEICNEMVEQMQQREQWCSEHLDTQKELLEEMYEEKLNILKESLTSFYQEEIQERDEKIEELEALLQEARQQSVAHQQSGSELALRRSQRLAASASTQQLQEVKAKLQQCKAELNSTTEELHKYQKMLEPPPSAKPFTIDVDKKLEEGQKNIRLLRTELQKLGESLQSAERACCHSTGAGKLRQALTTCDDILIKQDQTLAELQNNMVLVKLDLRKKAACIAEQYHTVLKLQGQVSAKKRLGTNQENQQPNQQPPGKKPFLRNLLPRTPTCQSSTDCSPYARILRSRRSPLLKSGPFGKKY

KB [2] = assay: Growth inhibition of human KB cells at 10 uM after 72 hrs by MTS assay; assay type: functional; conditions: for inhibition of growth at 10 µM: read-out: GI
Method in brief: (§1)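 KB cells were grown in DMEM with 25 mM glucose and 10% FCS at 37 °C, 5% CO2, and seeded at 500 cells/well. 24 h later, compound in DMSO (1% final) was added at 10 µM or 1 µM for 72 h; controls received DMSO alone. Runs were in duplicate. Viable cells were read with MTS at 490 nm.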

KB [3] = assay: Growth inhibition of human KB cells at 1 uM after 72 hrs by MTS assay; assay type: functional; conditions: for inhibition of growth at 1 µM: read-out: GI; method in brief: as §1
[4] = molecular target: T1, Kinesin-like protein KIF20A; assay: Inhibition of microtubule-stimulated N-terminal MKLP-2 (56 to 505 residues) ATPase activity isolated from human hepatocellular carcinoma cells by pyruvate kinase/lactate dehydrogenase enzyme linked assay
Ovis aries [5] = species on record: Ovis aries; assay: Induction of sheep brain microtubule disassembly by UV spectrophotometric analysis
Method in brief: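 Sheep brain tubulin, purified by two assembly/disassembly cycles and held in MES buffer with GTP at pH 6.6, was polymerized at 37 °C for 10 min. Compound was then added to the MTs at 0 °C and depolymerization was followed over the next few minutes by turbidity at 350 nm.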

Ovis aries [6] = species on record: Ovis aries; assay: (§2) Inhibition of sheep brain tubulin polymerization by UV spectrophotometric analysis; parameters: concentration or dose not given beside the values
Method in brief: (§3)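 Tubulin purified from sheep brain by two assembly/disassembly cycles, about 2–3 mg/mL in 0.1 M MES, 0.5 mM MgCl2, 1 mM EGTA, 1 mM GTP, pH 6.6. Compound in DMSO added at 0 °C, then moved to a 37 °C thermostated cell. Assembly followed by turbidity at 350 nm for a few min.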

Ovis aries [7] = species on record: Ovis aries; assay: Inhibition of sheep brain microtubule disassembly by UV spectrophotometric analysis; parameters: concentration or dose not given beside the values
[8] = as §2; parameters: species or system Ovis aries; method in brief: as §3

SMILES | IC50 [1] | inhibition of growth at 10 µM (KB [2]) | growth inhibition (GI) (KB [3]) | IC50 [4] | Activity (Ovis aries [5]) | inhibition (Ovis aries [6]; concentration not given here) | inhibition (Ovis aries [6]) | inhibition of growth at 1 µM (KB [3]) | Activity (Ovis aries [7]) | IC50 [8] | growth inhibition (GI) (KB [2])
N#C/C(=C\c1ccc(C(F)(F)F)cc1)c1c[nH]c2ccccc12 | Not Active | 87% | inactive | Not Active | inactive | 57% | – | – | – | – | –
COc1ccc2[nH]cc(C(C#N)c3cccnc3)c2c1 (centres undefined) | Not Active | 45% | – | Not Active | inactive | – | inactive | – | – | – | –
N#C/C(=C\c1cccc(Cl)c1)c1c[nH]c2ccccc12 | – | 94% | – | – | inactive | – | inactive | 19% | – | – | –
COc1cc(OC)c(/C=C(\C#N)c2c[nH]c3ccccc23)c(OC)c1 | Not Active | 83% | inactive | Not Active | – | – | inactive | – | 13% | – | –
COc1ccc(/C=C(\C#N)c2c[nH]c3ccccc23)cc1OC | Not Active | 99% | – | Not Active | inactive | 62% | – | 25% | – | 20 µM | –
N#CC(Cc1cccnc1)c1c[nH]c2ccccc12 (centres undefined) | – | 5% | – | – | – | 16% | – | – | 21% | – | –
N#C/C(=C\c1ccc(Cl)cc1)c1c[nH]c2ccccc12 | – | 78% | – | – | inactive | 13% | – | – | – | – | –
N#C/C(=C\c1c[nH]c2ccccc12)c1cccnc1 | – | 23% | – | – | inactive | 45% | – | – | – | – | –
COc1cccc(/C=C(\C#N)c2c[nH]c3ccccc23)c1OC | Not Active | 100% | – | Not Active | inactive | – | inactive | 2% | – | – | –
COc1ccc2[nH]cc(C(=O)/C(C#N)=C/c3cccnc3)c2c1 | Not Active | 27% | – | Not Active | – | – | inactive | – | 14% | – | –
COc1ccc2c(c1)c(/C(C#N)=C/c1cccnc1)cn2C(C)=O | Not Active | 74% | – | Not Active | inactive | – | inactive | – | – | – | –
COc1ccc2[nH]c(C)c(/C(C#N)=C/c3cccnc3)c2c1 | – | 69% | – | – | inactive | – | inactive | – | – | – | –
COc1ccc(/C=C(\C#N)c2c[nH]c3ccccc23)c(OC)c1 | Not Active | 99% | – | Not Active | inactive | 76% | – | 35% | – | 12 µM | –
COc1cc(/C=C(\C#N)c2c[nH]c3ccccc23)cc(OC)c1O | Not Active | 95% | – | Not Active | – | 22% | – | 59% | 47% | – | –
COc1ccc2[nH]cc(/C(C#N)=C/C=C/c3cccnc3)c2c1 | Not Active | 10% | – | Not Active | inactive | 11% | – | – | – | – | –
COc1cccc2c(/C(C#N)=C/c3cccnc3)c[nH]c12 | Not Active | 85% | inactive | Not Active | inactive | – | inactive | – | – | – | –
N#C/C(=C\c1ccc(F)cc1)c1c[nH]c2ccccc12 | – | 84% | inactive | – | inactive | 22% | – | – | – | – | –
COc1cc(/C=C(\C#N)c2c[nH]c3ccccc23)cc(OC)c1OC | Not Active | 81% | – | Not Active | inactive | – | inactive | 6% | – | – | –
N#C/C(=C\c1cccnc1)c1c[nH]c2ncccc12 | – | 100% | – | – | inactive | 19% | – | 29% | – | – | –
COc1cccc(/C=C(\C#N)c2c[nH]c3ccccc23)c1 | Not Active | 89% | inactive | Not Active | – | 37% | – | – | 38% | – | –
CSc1ccc(/C=C(\C#N)c2c[nH]c3ccccc23)cc1 | Not Active | 98% | inactive | Not Active | inactive | – | inactive | – | – | – | –
N#C/C(=C\c1cccnc1)c1c(-c2ccccc2)[nH]c2ccccc12 | Not Active | 93% | inactive | Not Active | – | 33% | – | – | 13% | – | –
COc1cc(OC)c(OC)cc1/C=C(\C#N)c1c[nH]c2ccccc12 | Not Active | 100% | – | Not Active | inactive | 32% | – | 40% | – | – | –
N#C/C(=C\c1cccnc1)c1c(-c2ccsc2)[nH]c2ccccc12 | Not Active | 99% | – | Not Active | inactive | 70% | – | 12% | – | 9.2 µM | –
COc1cc(/C=C(\C#N)c2c[nH]c3ccccc23)cc(OC)c1 | – | 96% | – | – | – | 31% | – | 31% | 11% | – | –
COc1ccc2[nH]cc(/C(=C/C#N)Cc3cccnc3)c2c1 | Not Active | – | – | Not Active | inactive | 33% | – | – | – | – | inactive
